The Ki is the dissociation constant of the complex between target and ligand, obtained from inhibition or displacement.

Experiment [1] has as its system Rattus norvegicus. Description: Effect (3 mg/kg) on motor arousal induced by apomorphine (0.3 mg/kg) expressed as percent control. The format is functional. Put shortly:
(§1)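 Rats received test enantiomer ip immediately before apomorphine (0.3 mg/kg). They were then placed in a microcomputer-controlled electronic activity monitor for 1 h. Read-out was activity counts per hour, mean ± SEM, N = 6. Comparison was against a saline + apomorphine control by Student's t test.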

Experiment [2] relates to Rattus norvegicus. The experiment can be described thus: Stereotyped behavior in rat induced by Aporphines after ip administration at 0 mg/kg dose. The following applies: route intraperitoneal. Type of experiment: functional. Put shortly:
(§2)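 Aporphine given ip to rats (doses 0.3–3.0 mg/kg; saline as 0). Stereotyped behavior rated every 10 min for 1 h. Mean stereotypy score, maximum 18.0, ± SEM, N = 6. Student's t test, p < 0.05.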

Experiment [3] relates to Rattus norvegicus. Description: Stereotyped behavior in rat induced by Aporphines after ip administration at 3.0 mg/kg dose. Conditions: route intraperitoneal. Type of experiment: functional. The method, boiled down: as §2
For experiment [4], the system named is Rattus norvegicus. Description: Effect (3 mg/kg) on motor arousal induced by apomorphine. The format is functional. The method, boiled down: as §1
Experiment [5] deals with Rattus norvegicus. The experiment can be described thus: Stereotyped behavior in rat induced by Aporphines after ip administration at 1.0 mg/kg dose. Type of experiment: functional. Conditions: route intraperitoneal. Put shortly: as §2
Experiment [6] concerns Rattus norvegicus. The experiment can be described thus: Stereotyped behavior in rat induced by Aporphines after ip administration at 0.3 mg/kg dose. The format is functional. The following applies: route intraperitoneal. Put shortly: as §2
For experiment [7], the target named is Dopamine receptor. Description: Binding affinity against dopamine agonist sites from rat brain corpus striatal preparations using [3H]ADTN.
Experiment [8] deals with D(2) dopamine receptor (Rattus norvegicus, UniProt P61169). The experiment can be described thus: Binding affinity against Dopamine receptor D2 from rat brain corpus striatal preparations using [3H]spiperone.
Experiment [9] addresses D(1A) dopamine receptor (Rattus norvegicus, UniProt P18901). The experiment can be described thus: Binding affinity against Dopamine receptor D1 from rat brain corpus striatal preparations using [3H]SCH-23390.
For experiment [10], the system named is Rattus norvegicus. Description: Effect (1 mg/kg) on motor arousal induced by apomorphine (0.3 mg/kg). Type of experiment: functional. Put shortly:
as §1

In experiment [11] the test system is Rattus norvegicus. Description: Effect (1 mg/kg) on motor arousal induced by apomorphine (0.3 mg/kg) expressed as percent control. Type of experiment: functional. Put shortly:
as §1

In experiment [12] the test system is Rattus norvegicus. Description: Effect (10 mg/kg) on motor arousal induced by apomorphine (0.3 mg/kg) expressed as percent control. The format is functional. The method, boiled down:
as §1

The test system of experiment [13] is Rattus norvegicus. Description: Effect (3 mg/kg) on motor arousal induced by apomorphine (0.3 mg/kg). Type of experiment: functional. The method, boiled down: as §1
For experiment [14], the system named is Rattus norvegicus. Description: Effect on motor arousal induced by apomorphine (0.3 mg/kg) expressed as percent control. Type of experiment: functional. Put shortly: as §1
The test system of experiment [15] is Rattus norvegicus. The experiment can be described thus: Effect (0.3 mg/kg) on motor arousal induced by apomorphine. The format is functional. The method, boiled down: as §1

Sequence of D(1A) dopamine receptor (P18901 whole entry): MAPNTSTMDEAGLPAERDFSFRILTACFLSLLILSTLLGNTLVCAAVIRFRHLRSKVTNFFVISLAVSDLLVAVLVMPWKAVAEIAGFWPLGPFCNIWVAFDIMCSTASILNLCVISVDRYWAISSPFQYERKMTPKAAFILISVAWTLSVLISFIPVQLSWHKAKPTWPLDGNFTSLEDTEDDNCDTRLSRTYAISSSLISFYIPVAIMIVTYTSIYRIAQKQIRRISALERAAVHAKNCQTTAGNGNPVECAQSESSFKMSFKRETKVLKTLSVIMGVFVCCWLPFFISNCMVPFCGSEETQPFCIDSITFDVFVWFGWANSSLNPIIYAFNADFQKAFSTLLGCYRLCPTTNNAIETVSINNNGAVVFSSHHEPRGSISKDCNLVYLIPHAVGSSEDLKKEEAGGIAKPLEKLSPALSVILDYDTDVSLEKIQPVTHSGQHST
Sequence of D(2) dopamine receptor (P61169 whole entry): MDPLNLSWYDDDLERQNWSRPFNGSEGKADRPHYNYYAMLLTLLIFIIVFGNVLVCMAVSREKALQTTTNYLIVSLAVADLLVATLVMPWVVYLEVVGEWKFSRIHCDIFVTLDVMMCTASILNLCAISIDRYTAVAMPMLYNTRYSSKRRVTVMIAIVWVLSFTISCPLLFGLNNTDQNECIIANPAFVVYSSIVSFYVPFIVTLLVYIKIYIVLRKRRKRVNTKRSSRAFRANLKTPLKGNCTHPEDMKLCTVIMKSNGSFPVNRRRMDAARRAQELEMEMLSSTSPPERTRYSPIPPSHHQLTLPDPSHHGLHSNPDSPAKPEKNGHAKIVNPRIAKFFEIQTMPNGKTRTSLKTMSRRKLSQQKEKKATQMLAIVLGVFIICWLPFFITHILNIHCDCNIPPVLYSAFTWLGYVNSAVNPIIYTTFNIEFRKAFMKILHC

For the compound `CCCN1CCc2cccc3c2[C@H]1Cc1cccc(O)c1-3`, in experiment [1], the Control worked out at 151%. Also, the Activity in experiment [2] was determined as 0.8; in experiment [3], 13.8; in [4] it was 764; in [5], 9.5; in experiment [6], 5.7.
Take `CCCN1CCc2cccc3c2[C@@H]1Cc1ccccc1-3`: the results for the Ki in experiment [7], in [8] and in experiment [9] were 278 nM, 115 nM and 1340 nM, respectively.
As to `CCCN1CCc2cccc3c2[C@@H]1Cc1cccc(O)c1-3`, the Control turned out to be 43% in experiment [1], 81% in experiment [11] and 21% in [12]. The Activity in experiment [2] was 0.8; in experiment [10], 410; in experiment [3], 1.3; in [5] it was 1.7; in experiment [6] it was 0.6; in experiment [13], 218.
As to `CCCN1CCc2cccc3c2[C@H]1Cc1ccccc1-3`, the Ki in experiment [7] amounted to 1.1 nM; in experiment [8], 2.4 nM; in experiment [9], 340 nM.
For the compound `CN1CCc2cccc3c2[C@H]1Cc1ccc(O)c(O)c1-3` [APOMORPHINE], the Activity in experiment [2] is listed as 0.8; in experiment [3], 17.5; in experiment [5], 12.7; in experiment [6], 9.7; in experiment [15], 505. The Control in experiment [14] is on record as 100%.

The values above are taken from ChEMBL document CHEMBL1124155, “Synthesis and dopamine agonist and antagonist effects of (R)-(-)- and (S)-(+)-11-hydroxy-N-n-propylnoraporphine” (J Med Chem, 1988).
